Data taken from ChEMBL document CHEMBL4354873, “Rationally Designed Small-Molecule Inhibitors Targeting an Unconventional Pocket on the TLR8 Protein-Protein Interface” (J Med Chem, 2020).
Active and inactive are the calls of the source. No cut-off for these calls is given here.

Legend:
TLR2/TLR6 (Homo sapiens) = TLR2/TLR6 (Homo sapiens) (UniProt O60603+Q9Y2C9); experiment: Inhibition of human TLR2/6 expressed in HEK-Blue cells assessed as inhibition of Pam2CSK4-induced NF-kappaB activation at 20 uM measured after 24 hrs by quanti-blue based SEAP reporter gene assay; assay type: cell-based
How it was run: (§1)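 HEK-Blue SEAP format: 4 × 10⁴ cells/well in DMEM with ligand plus compound, 24 h at 37 °C. Supernatant mixed with QUANTI-Blue up to 1 h, then A620 read. Ligands: Pam3CSK4 100 ng/mL (TLR1/2), Pam2CSK4 100 ng/mL (TLR2/6), poly(I:C) 5 µg/mL (TLR3), LPS 20 ng/mL (TLR4), flagellin 50 ng/mL (TLR5), R848 1 µg/mL (TLR7), R848 2 µg/mL (TLR8), ODN2006 0.5 µM (TLR9). Mean ± s.d.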

[1] = molecular target: T1, Toll-like receptor 8 (Homo sapiens) (UniProt Q9NR97); experiment: Inhibition of human TLR8 expressed in HEK-Blue cells assessed as inhibition of R848-induced NF-kappaB activation at 20 uM measured after 24 hrs by quanti-blue based SEAP reporter gene assay; assay type: cell-based; how it was run: as §1
T1 sequence (whole entry): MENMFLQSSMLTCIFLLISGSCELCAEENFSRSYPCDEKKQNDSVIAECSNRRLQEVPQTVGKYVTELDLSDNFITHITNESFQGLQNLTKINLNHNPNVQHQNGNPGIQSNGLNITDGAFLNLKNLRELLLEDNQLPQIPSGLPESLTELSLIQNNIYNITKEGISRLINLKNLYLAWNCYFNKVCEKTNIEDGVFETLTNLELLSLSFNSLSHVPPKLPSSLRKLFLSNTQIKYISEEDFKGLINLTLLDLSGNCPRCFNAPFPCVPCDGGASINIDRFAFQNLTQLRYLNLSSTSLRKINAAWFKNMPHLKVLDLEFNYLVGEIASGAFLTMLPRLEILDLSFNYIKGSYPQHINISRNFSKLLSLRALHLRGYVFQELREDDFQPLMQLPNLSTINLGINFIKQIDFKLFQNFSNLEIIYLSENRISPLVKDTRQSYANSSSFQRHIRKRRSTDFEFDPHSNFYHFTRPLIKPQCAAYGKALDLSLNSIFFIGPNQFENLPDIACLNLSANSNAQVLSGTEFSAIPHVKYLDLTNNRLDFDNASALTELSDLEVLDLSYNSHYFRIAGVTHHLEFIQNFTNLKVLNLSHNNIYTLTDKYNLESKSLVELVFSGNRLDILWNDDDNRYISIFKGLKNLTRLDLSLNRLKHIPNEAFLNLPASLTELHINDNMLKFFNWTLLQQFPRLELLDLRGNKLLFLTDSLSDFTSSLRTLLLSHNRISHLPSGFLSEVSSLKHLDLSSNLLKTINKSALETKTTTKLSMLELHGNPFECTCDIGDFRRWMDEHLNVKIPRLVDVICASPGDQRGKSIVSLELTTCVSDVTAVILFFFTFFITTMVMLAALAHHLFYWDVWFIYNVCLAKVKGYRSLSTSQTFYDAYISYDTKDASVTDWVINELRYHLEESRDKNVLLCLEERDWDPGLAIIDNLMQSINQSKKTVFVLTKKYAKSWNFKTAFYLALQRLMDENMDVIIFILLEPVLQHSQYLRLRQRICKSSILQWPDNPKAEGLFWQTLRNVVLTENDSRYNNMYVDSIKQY

[2] = molecular target: T1, Toll-like receptor 8 (Homo sapiens); experiment: Inhibition of human TLR8 expressed in HEK-Blue cells assessed as inhibition of ssRNA06-induced NF-kappaB activation measured after 24 hrs by quanti-blue based SEAP reporter gene assay; assay type: cell-based
How it was run: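 HEK-Blue TLR8 cells, 4 × 10⁴/well, stimulated with ssRNA06 in the presence of varying compound concentrations for 24 h at 37 °C. SEAP read with QUANTI-Blue at 620 nm. Normalized so ligand-treated cells are 100% activation and untreated cells 0%.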

[3] = molecular target: T2, Toll-like receptor 7 (Homo sapiens) (UniProt Q9NYK1); experiment: Effect on TLR7-mediated signaling in human PBMC assessed as change in basal TNFalpha secretion up to 20 uM measured after 24 hrs by ELISA
T2 sequence (whole entry): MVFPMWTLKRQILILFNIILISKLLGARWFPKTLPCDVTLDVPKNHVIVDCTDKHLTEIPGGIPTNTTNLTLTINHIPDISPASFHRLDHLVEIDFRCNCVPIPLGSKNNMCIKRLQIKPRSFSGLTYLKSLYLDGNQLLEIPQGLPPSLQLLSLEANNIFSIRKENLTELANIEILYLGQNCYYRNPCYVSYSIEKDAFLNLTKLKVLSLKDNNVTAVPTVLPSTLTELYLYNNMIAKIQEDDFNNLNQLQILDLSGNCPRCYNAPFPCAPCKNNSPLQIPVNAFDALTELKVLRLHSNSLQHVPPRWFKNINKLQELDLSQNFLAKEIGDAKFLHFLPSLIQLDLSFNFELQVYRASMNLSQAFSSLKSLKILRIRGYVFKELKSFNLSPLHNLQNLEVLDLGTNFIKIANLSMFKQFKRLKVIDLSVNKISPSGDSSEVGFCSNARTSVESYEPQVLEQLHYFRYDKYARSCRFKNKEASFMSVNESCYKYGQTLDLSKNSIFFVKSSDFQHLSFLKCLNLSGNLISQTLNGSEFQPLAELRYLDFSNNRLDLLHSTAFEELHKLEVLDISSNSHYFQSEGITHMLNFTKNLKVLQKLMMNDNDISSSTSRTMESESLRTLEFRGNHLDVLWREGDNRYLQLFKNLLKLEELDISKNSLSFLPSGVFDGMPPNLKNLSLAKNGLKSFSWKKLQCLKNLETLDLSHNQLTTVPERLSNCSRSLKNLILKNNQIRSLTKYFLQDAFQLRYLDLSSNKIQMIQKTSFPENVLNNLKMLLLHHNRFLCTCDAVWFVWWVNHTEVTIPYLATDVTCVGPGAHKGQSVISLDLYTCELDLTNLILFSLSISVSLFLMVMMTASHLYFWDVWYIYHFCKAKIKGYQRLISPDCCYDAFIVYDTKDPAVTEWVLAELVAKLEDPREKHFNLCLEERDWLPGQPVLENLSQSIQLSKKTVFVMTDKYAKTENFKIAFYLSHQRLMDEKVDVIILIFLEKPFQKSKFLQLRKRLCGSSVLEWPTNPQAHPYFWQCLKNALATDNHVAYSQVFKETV

CSc1nnc(CCCO)n1-c1cc(C)c(C)c(C)c1
inhibition (TLR2/TLR6 (Homo sapiens)): inactive | inhibition [1]: Active | inhibition [2]: Dose-dependent effect | Activity [3]: inactive
